From PubChem
FN deposit inh: fibronectin deposition inhibition; inhibition, % at 12.6 µM; 350,000 tested, 0.086% active; AH1F fibroblasts, Alexa488-fibronectin deposition fluorescence, overnight; AID 743247;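 active = mean inhibition across replicates of 30% or more, regardless of how many single replicates reach that level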;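 also: positive control wells lacked labelled fibronectin entirely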
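Assay system: AH1F fibroblasts assembling fluorescent fibronectin matrix; Amount: 10000 AH1F cells per well; Buffer or medium: DMEM, 2% serum; Probe or stimulus: Alexa488-fibronectin, 24 nM final in well; Doses: single compound dose, delivered by pin transfer; Incubation: 1 h adhesion, overnight exposure; Measured by: fluorescence 485/525 nm; Read-out: fibronectin deposition inhibition.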
ERp5 block: ERp5 (human) disulfide isomerase inhibition; inhibition, % at 9.99 µM; 350,000 tested, 0.05% active; AID 651711; Q15084; ERp5 insulin aggregation, absorbance 650 nm, 90 min;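 active = mean replicate inhibition above about 25%, with every replicate also reaching it, limit read from the data, passing the limit was not always enough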
Target sequence (Q15084 whole entry, looked up): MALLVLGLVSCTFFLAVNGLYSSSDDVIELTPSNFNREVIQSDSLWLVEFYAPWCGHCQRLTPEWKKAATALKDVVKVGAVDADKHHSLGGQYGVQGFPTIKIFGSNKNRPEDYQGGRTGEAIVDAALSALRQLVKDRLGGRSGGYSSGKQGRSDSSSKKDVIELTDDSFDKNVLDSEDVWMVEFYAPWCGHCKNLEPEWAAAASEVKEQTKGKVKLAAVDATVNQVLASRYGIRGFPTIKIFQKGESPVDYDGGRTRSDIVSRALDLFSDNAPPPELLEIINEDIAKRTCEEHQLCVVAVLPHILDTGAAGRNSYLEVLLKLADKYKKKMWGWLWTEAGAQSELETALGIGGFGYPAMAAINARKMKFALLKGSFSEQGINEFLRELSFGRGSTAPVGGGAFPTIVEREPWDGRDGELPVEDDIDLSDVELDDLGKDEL
PDI inh: blocks human protein disulfide isomerase activity; PDI insulin aggregation turbidity, A650, 90 min; P07237; AID 588391; inhibition, % at 10 µM; 350,000 tested, 0.052% active;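 active = mean inhibition across replicates of 30% or more, whatever share of single replicates reach that level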
Env fusion inh: HIV envelope-mediated fusion inhibition; AID 651610; inhibition, % at 12.3 µM; 360,000 tested, 1.1% active; HeLa-JRFL Env/CEM21 cell fusion, luciferase;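 active = mean replicate inhibition score of at least 50 and every replicate individually at or above 50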;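 also: 0% = plate neutral controls and 100% = maraviroc near 300 nM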
PvdQ acylase: P. aeruginosa PvdQ acylase inhibition; purified PvdQ acylase, fluorescence plate reader; inhibition, % at 10 µM; 340,000 tested, 0.063% active; AID 488965; in the data active = inhibition above about 30%, passing the limit was not always enough;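 also: 0% = vehicle neutral wells and 100% = reference inhibitor wells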
Ecoli rRNA inh: selective bacterial rRNA inhibition in E. coli; E. coli WT GFP vs humanized-ribosome RFP mutants, fluorescence, 24 h; active compounds read low; DMSO median 0, no signal -100; GFP signal change (wild-type ribosome), % (no concentration beside the values); 350,000 tested, 1.6% active; AID 720706;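 active = significant combined selectivity score with lowered wild-type GFP, culture density cut under 30%, mutant RFP and density less affected; inactive = any of these conditions unmet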
Starred values were filed as active, the others as inactive; nt = not tested or not shown; ! = not confirmed by another sample; [ ] = dose if it differs, or a comment. Hits are enriched below; roughly 2.2% of the tested compounds scored in any of these assays.

SMILES	FN deposit inh	ERp5 block	PDI inh	Env fusion inh	PvdQ acylase	Ecoli rRNA inh
CCn1c(SCc2ccccc2)nc2ccccc2c1=O	-7.4	5.2	13.5	15.7	-10.8	-32.2*
COc1cccc2sc(N(CCCN(C)C)C(=O)c3sc4ccccc4c3Cl)nc12	5.8	0.6	13.6	nt	-4.1	-43.3*
C/C=C/c1ccc2c(c1)O[C@H](CN(C)C(=O)Nc1ccc(C(F)(F)F)cc1)[C@H](C)CN([C@H](C)CO)S2(=O)=O	17.5	14.5	nt	37.5[16.7 µM]	nt	0.5
Nc1c(C(=O)NCc2ccco2)c2nc3ccccc3nc2n1CCc1ccccc1	3.6	-1.2	4.5	19.3	-16.0	-28.1*
N#Cc1c(N)nc(SCc2ccccc2)c(C#N)c1-c1ccco1	nt	-0.8	-6.1	nt	-9.6	-43.0*
C[C@@H]1CN([C@H](C)CO)S(=O)(=O)c2ccc(Br)cc2O[C@@H]1CN(C)Cc1ccc(-c2ccccc2)cc1	-2.9	3.9	-0.2	75.9*	nt	4.1
CN(Cc1ccc(F)cc1)C(=O)c1cccc(S(=O)(=O)N2CCN(Cc3ccccc3)CC2)c1	1.0	4.7	-0.2	3.5	13.2	-11.0
CC1(C(=O)NS(=O)(=O)c2ccccc2Cl)CCN1C(=O)C1(c2ccc(Cl)cc2)CCC1 (configuration not stated)	1.2	1.7	1.1	-16.5	nt	-16.8*
O=C1NC(=S)NC1=Cc1ccccc1O	-3.0	3.0	-0.9	-30.4	-11.9	-6.3
O=C(N/N=C/C1CC=CCC1)c1ccccc1O (configuration not stated)	nt	nt	-2.8	nt	13.7	nt
COC(=O)C[C@@H]1C[C@@H]2c3cc(NC(=O)Nc4ccccc4)ccc3O[C@@H]2[C@@H](CO)O1	nt	-0.6	nt	-1.4[16.7 µM]	nt	7.0
O=C(CSCC(=O)Nc1cccc2ccccc12)Nc1cccc2ccccc12	-9.9	5.9	-3.1	71.3*	-3.9	3.1
COc1ccc(N(C(=O)CSCC(=O)Nc2cc(C)on2)C(C(=O)NC2CCCCC2)c2ccc(O)c(O)c2)cc1 (configuration not stated)	3.7	2.6	8.7	56.6*	-3.7	-18.1*
O=S(=O)(Nc1ccc(Br)cc1)c1cccc2cccnc12	1.2	2.0	2.0	7.1	-1.8	-25.6*
CCCN(CC(=O)Nc1ccccc1OC)C(=O)c1cccc(S(=O)(=O)NCc2ccccc2)c1	nt	2.1	2.4	90.1*	-13.6	-12.2
CC(=O)C1=C(c2ccccc2)OC(N)=C(C#N)C1c1ccccc1C (configuration not stated)	-4.0	7.0	-6.8	-5.7	4.1	-33.4*
CCCNC(=O)N[C@H]1CC[C@H](CC(=O)NC2CCC2)O[C@@H]1CO	-7.4	nt	nt	-10.0[16.7 µM]	nt	3.2
C[C@@H]1CCCCO[C@H](CN(C)C(=O)C2CCCCC2)[C@H](C)CN([C@H](C)CO)C(=O)c2cc(NS(C)(=O)=O)ccc2O1	nt	4.7	nt	2.7[16.7 µM]	nt	-2.3
COc1cc(C2(c3ccc(O)c(OC)c3)C(=O)Nc3c(Br)cc(Br)cc32)ccc1O	7.5	2.7	12.2	-3.2	6.1	-48.2*
O=[N+]([O-])c1cccc(COc2ccccc2CN2CCCCC2)c1	-2.0	-6.3	-5.9	-98.9	-6.6	11.2
CCC(=O)N1CC2(C1)CN(Cc1ccccc1Cl)[C@H](CO)c1c2c2ccc(OC)cc2n1C	nt	4.4	nt	nt	nt	-2.0
C[C@@H]1CN([C@@H](C)CO)C(=O)c2cc(C#CC(C)(C)O)cnc2O[C@@H]1CN(C)Cc1cccc(F)c1	-7.4	nt	nt	11.3[16.7 µM]	nt	1.0
Oc1cccc(NC(=S)Nc2ccc(SC(F)F)cc2)c1	-0.5	-1.7	-1.5	20.2	-25.4	-23.8
S=c1[nH]nc([C@@H]2C[C@H]2c2ccccc2)n1-c1ccccc1	0.8	nt	-1.7	-30.3	-8.1	nt
COc1ccc(N2CCN(C(=O)C3CCC(Cn4c(=S)[nH]c5ccccc5c4=O)CC3)CC2)cc1 (configuration not stated)	3.0	nt	-0.6	73.8*	1.2	nt
SMILES	FN deposit inh	ERp5 block	PDI inh	Env fusion inh	PvdQ acylase	Ecoli rRNA inh
CCS(=O)(=O)N1CCC2(CC1)CN(C(=O)CN1CCOCC1)[C@@H](CO)c1c2c2ccc(OC)cc2n1C	nt	nt	nt	nt	nt	-0.7
COc1cccc(N2CCN(C(=O)CCSCc3ccccc3F)CC2)c1	nt	2.3	-2.0	-2.0	-5.8	-34.9*
C[C@@H]1CCCCO[C@H](CN(C)C(=O)NC2CCCCC2)[C@H](C)CN([C@@H](C)CO)C(=O)c2cc(NS(=O)(=O)c3ccc(F)cc3)ccc2O1	1.6	-8.7	nt	-56.8[16.7 µM]	nt	-2.2
CCCC(=O)N1CCN(c2nc3ccc(Br)cc3s2)CC1	-5.5	-0.1	1.1	-12.2	-14.0	-31.9
COc1ccc(CN(C)C[C@@H]2OCCCC[C@H](C)Oc3ccc(NC(=O)Nc4ccccc4)cc3C(=O)N([C@H](C)CO)C[C@@H]2C)cc1	-0.3	nt	nt	-18.9[16.7 µM]	nt	0.0
CC(=NNC(=S)Nc1ccccc1)c1ccccn1	5.7	-5.8	-3.3	14.5	nt	-12.2
c1cncc(C(c2nnnn2C2CCCCC2)N2CCCCC2)c1 (configuration not stated)	0.0	0.2	1.5	14.8	15.8	-20.0*
C[C@H](O)[C@@H]1CN2CCc3c([nH]c4ccc(-c5ccc6c(c5)OCO6)cc34)[C@@H]2C[C@@H]1N(C)C(=O)NC1CCCCC1	-1.9	1.5	-1.2	-11.6	nt	-52.3*
N#C[C@H]1[C@H](c2ccc(C#CC3CCCC3)cc2)[C@@H](CO)N1C(=O)Nc1ccc(F)cc1	-10.0	3.0	nt	55.6*[16.7 µM]	nt	-10.2
O=C(c1ccc(N2CCCCC2)c([N+](=O)[O-])c1)N1CCN(S(=O)(=O)c2ccccc2)CC1	7.8	5.3	-2.1	-2.6	-4.4	-15.9
O=S(=O)(Nc1nc2ccccc2nc1NCC1CCCO1)c1cc(Cl)ccc1Cl (configuration not stated)	-1.6	1.6	-7.8	-6.2	-8.0	-27.4*
C[C@H](CO)N1C[C@H](C)[C@H](CN(C)CC2CC2)Oc2ccc(NC(=O)Nc3ccc4c(c3)OCO4)cc2CC1=O	nt	-8.2	nt	65.2*[16.7 µM]	nt	4.1
O=C(Nc1ccc(F)cc1)Nc1ccc2c(c1)[C@@H]1C[C@H](CC(=O)N3CCCCC3)O[C@@H](CO)[C@@H]1O2	-9.8	nt	nt	74.9*[16.7 µM]	nt	-3.1
Cc1ccc(S(=O)(=O)Nc2cccc3c2O[C@H](CN(C)S(=O)(=O)c2ccccc2)[C@@H](C)CN([C@H](C)CO)C3=O)cc1	nt	1.9	nt	-33.6[16.7 µM]	nt	0.9
COc1ccccc1CC(=O)N1CCN(c2cccc(C(F)(F)F)c2)CC1	-11.7	nt	-4.3	66.0*	2.4	nt
CCN(CC)CCN(C(=O)c1ccc2ccccc2c1)c1nc2ccc(OC)cc2s1	4.6	-15.5	7.9	9.8	-10.9	-19.4*
C[C@H](CO)N1C[C@H](C)[C@H](CN(C)C(=O)C2CCC2)Oc2ncc(-c3ccncc3)cc2C1=O	nt	nt	nt	3.5[16.7 µM]	nt	1.6
CC1(C(=O)NS(=O)(=O)c2ccccc2)CCN1C(=O)Cc1ccccc1 (configuration not stated)	9.9	0.4	-5.1	nt	nt	15.1
O=C(C[C@H]1CC[C@@H](NS(=O)(=O)c2ccccc2)[C@@H](CO)O1)NCCN1CCCCC1	nt	5.5	nt	-8.8[16.7 µM]	nt	1.7
